Assay results reported in ChEMBL document CHEMBL1121993, “A specific inhibitor of IgE-antibody formation: n-pentyl beta-D-fructopyranoside” (1982).

Columns and labels:
Type in all cases: functional
Rattus norvegicus [1] = species: Rattus norvegicus; assay: Evaluated for effect against passive cutaneous anaphylaxis in rats immunized with DNP-As and B. pertussis; PCA (log2)
Procedure, shortened: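 Rats were immunized with 1 mg DNP-As and 10^10 B. pertussis on day 0 and boosted with 0.5 mg DNP-As on day 5. Drug was given at 100 (mg/kg)/day ip for 5 days from day 0, and serum was taken on day 8. PCA was read in male Wistar rats after id serum, with iv DNP-As and Evans blue. Titer is the greatest dilution with a spot >5 mm; means ± SE of eight rats.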

Mus musculus [2] = species: Mus musculus; assay: Evaluated for effect against passive hemagglutinination (PHA) in female BALB/c mice immunized with 10 ug of DNP-As and 2 mg of Al(OH3) after day 30; PHA(log2)
Procedure, shortened: (§1)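 Female BALB/c mice were given 10 μg DNP-As and 2 mg Al(OH)3 on day 0, then 100 (mg/kg)/day po in 2% NaHCO3 for 5 days after immunization. Pooled sera from five mice (days 10, 21, 30) were serially diluted and mixed with sheep red cells coupled to DNP-As via glutaraldehyde, then held 2 h at 37 °C. Titer is the greatest dilution with complete agglutination, expressed as n of 2^n.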

Rattus norvegicus [3] = species: Rattus norvegicus; assay: Evaluated for effect against passive hemagglutinination in female wistar rats; PHA(log2)
Procedure, shortened: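 Female Wistar rats were immunized with 1 mg DNP-As plus 10¹⁰ killed B. pertussis on day 0, boosted on day 5 with 0.5 mg DNP-As, and sera taken on day 8. Compound in 2% NaHCO₃ was given at 100 (mg/kg)/day po for 5 days from day 0. Hemagglutination used DNP-As-coupled sheep RBC, 2 h at 37 °C; titer is the highest complete-agglutination dilution (log2); mean ± SE, eight rats.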

Mus musculus [4] = species: Mus musculus; assay: Evaluated for effect against passive cutaneous anaphylaxis (PCA) in female BALB/c mice immunized with 10 ug of DNP-As and 2 mg of Al(OH3) after day 10; PCA (log2)
Procedure, shortened: (§2)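 Female BALB/c mice received 10 μg DNP-As and 2 mg Al(OH)3 on day 0, then 100 (mg/kg)/day po in 2% NaHCO3 for 5 days after immunization. Sera were taken on days 10, 21 and 30 and pooled from five mice. PCA was done in normal male Wistar rats: serum id in duplicate, then 1 mg DNP-As with 5 mg Evans blue iv; titer is the greatest dilution with a reaction >5 mm.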

Mus musculus [5] = species: Mus musculus; assay: Evaluated for effect against passive cutaneous anaphylaxis (PCA) in female BALB/c mice immunized with 10 ug of DNP-As and 2 mg of Al(OH3) after day 21; PCA (log2); procedure, shortened: as §2
Rattus norvegicus [6] = species: Rattus norvegicus; assay: Evaluated for effect against passive cutaneous anaphylaxis in female wistar rats; PCA (log2)
Procedure, shortened: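 Female Wistar rats (190–210 g) were immunized with 1 mg DNP-As plus 10^10 killed B. pertussis on day 0 and boosted with 0.5 mg DNP-As on day 5; serum was taken on day 8. Drug was given at 100 (mg/kg)/day po in 2% NaHCO3 for 5 days from day 0. Serum was then tested by PCA in normal male rats (Evans blue readout, >5 mm cutoff). Values are means ± SE, n=8.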

Mus musculus [7] = species: Mus musculus; assay: Evaluated for effect against passive hemagglutinination (PHA) in female BALB/c mice immunized with 10 ug of DNP-As and 2 mg of Al(OH3) after day 10; PHA(log2); procedure, shortened: as §1
Mus musculus [8] = species: Mus musculus; assay: Evaluated for effect against passive cutaneous anaphylaxis (PCA) in female BALB/c mice immunized with 10 ug of DNP-As and 2 mg of Al(OH3) after day 30; PCA (log2); procedure, shortened: as §2
Mus musculus [9] = species: Mus musculus; assay: Evaluated for effect against passive hemagglutinination (PHA) in female BALB/c mice immunized with 10 ug of DNP-As and 2 mg of Al(OH3) after day 21; PHA(log2); procedure, shortened: as §1
Rattus norvegicus [10] = species: Rattus norvegicus; assay: Evaluated for effect against passive hemagglutinination in rats immunized with DNP-As and B. pertussis; PHA(log2)
Procedure, shortened: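 Rats were immunized day 0 with 1 mg DNP-As plus 10¹⁰ killed B. pertussis, boosted day 5 with 0.5 mg DNP-As alone, and titers read on day 8. Dosing was 100 (mg/kg)/day ip for 5 days from day 0. Serum dilutions were incubated with DNP-As-coupled sheep erythrocytes for 2 h at 37 °C; complete agglutination endpoint as 2^n; means ± SE, eight rats.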

Mus musculus [11] = species: Mus musculus; assay: Evaluated for effect against passive cutaneous anaphylaxis in female BALB/c mice immunized with 10 ug of DNP-As and 2 mg of Al(OH3) after day 10; PCA (log2); procedure, shortened: as §2
Mus musculus [12] = species: Mus musculus; assay: Evaluated for effect against passive hemagglutinination in female BALB/c mice immunized with 10 ug of DNP-As and 2 mg of Al(OH3) after day 10; PHA(log2); procedure, shortened: as §1
Mus musculus [13] = species: Mus musculus; assay: Evaluated for effect against passive hemagglutinination in female BALB/c mice immunized with 10 ug of DNP-As and 2 mg of Al(OH3) after day 21; PHA(log2); procedure, shortened: as §1
Mus musculus [14] = species: Mus musculus; assay: Evaluated for effect against passive hemagglutinination in female BALB/c mice immunized with 10 ug of DNP-As and 2 mg of Al(OH3) after day 30; PHA(log2); procedure, shortened: as §1
Mus musculus [15] = species: Mus musculus; assay: Evaluated for effect against passive cutaneous anaphylaxis in female BALB/c mice immunized with 10 ug of DNP-As and 2 mg of Al(OH3) after day 21; PCA (log2); procedure, shortened: as §2
Mus musculus [16] = species: Mus musculus; assay: Evaluated for effect against passive cutaneous anaphylaxis in female BALB/c mice immunized with 10 ug of DNP-As and 2 mg of Al(OH3) after day 30; PCA (log2); procedure, shortened: as §2

CCCO[C@@]1(CO)O[C@H](CO)[C@@H](O)[C@@H]1O
PCA (Rattus norvegicus [1]): 7.3

CCO[C@@]1(CO)O[C@H](CO)[C@@H](O)[C@@H]1O
PCA (Rattus norvegicus [1]): 6.5

CCO[C@]1(CO)OC[C@@H](O)[C@H](O)[C@@H]1O
PHA (Mus musculus [2]): 6
PHA (Rattus norvegicus [3]): 8.5
PCA (Mus musculus [4]): 7.9
PCA (Mus musculus [5]): 8.3
PCA (Rattus norvegicus [6]): 6.7
PHA (Mus musculus [7]): 5
PCA (Mus musculus [8]): 7.8
PHA (Mus musculus [9]): 5
PCA (Rattus norvegicus [1]): 7.1
PHA (Rattus norvegicus [10]): 7.9

O=P1(N(CCCl)CCCl)NCCCO1 (centres undefined) [CYCLOPHOSPHAMIDE ANHYDROUS]
PCA (Rattus norvegicus [1]): <2
PHA (Rattus norvegicus [10]): 1.3

CCCCO[C@@]1(CO)O[C@H](CO)[C@@H](O)[C@@H]1O
PCA (Rattus norvegicus [1]): 6.7

OC[C@@]1(OCc2ccccc2)OC[C@@H](O)[C@H](O)[C@@H]1O
PCA (Mus musculus [11]): 8.6
PHA (Mus musculus [12]): 6
PHA (Mus musculus [13]): 5
PHA (Mus musculus [14]): 6
PCA (Rattus norvegicus [1]): 7
PCA (Mus musculus [15]): 9
PCA (Mus musculus [16]): 8.4
PHA (Rattus norvegicus [10]): 9

CCO[C@]1(CO)O[C@H](CO)[C@@H](O)[C@@H]1O
PCA (Rattus norvegicus [1]): 6.1
